ChEMBL document CHEMBL3808334, “Synthesis and in vitro evaluation of novel triazine analogues as anticancer agents and their interaction studies with bovine serum albumin” (Eur J Med Chem, 2016)

Key:
Format in all cases: functional
A498 = assay: Growth inhibition of human A498 cells assessed as cell growth at 10^-6 M incubated for 48 hrs by sulforhodamine B assay; conditions: A498, 48 h, read-out: Activity
Summary of the method: (§1)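 Five-dose assay: five concentrations from 10-fold or ½-log serial dilutions. Cells are plated at 5,000–40,000 per well according to doubling time, grown 24 h, then exposed 48 h at 37 °C, 5% CO₂. Fixed with cold 50% TCA (final addition) for 60 min at 4 °C and stained with 0.4% SRB in 1% acetic acid. Bound dye is solubilized in 10 mM Tris base and read at 515 nm. GI₅₀ is where [(Ti−Tz)/(C−Tz)]×100 = 50, with a time-zero plate as Tz.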

MDA-MB-231 = assay: Growth inhibition of human MDA-MB-231 cells assessed as cell growth at 10^-7 M incubated for 48 hrs by sulforhodamine B assay; conditions: MDA-MB-231, 48 h, read-out: Activity
[1] = Growth inhibition of human LOXIMVI cells assessed as cell growth at 10^-8 M incubated for 48 hrs by sulforhodamine B assay; conditions: LOX IMVI, read-out: Activity
[2] = Growth inhibition of human UO31 cells assessed as cell growth at 10^-6 M incubated for 48 hrs by sulforhodamine B assay; conditions: UO-31, 48 h, read-out: Activity
SK-MEL-2 = assay: Growth inhibition of human SK-MEL-2 cells incubated for 48 hrs by sulforhodamine B assay; conditions: SK-MEL-2, 48 h
Summary of the method: (§2)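 Cells were plated at 5,000–40,000 per well according to doubling time and preincubated 24 h at 37 °C in 5% CO2; time-zero plates were then TCA-fixed. Five concentrations (10-fold or ½-log dilutions, DMSO stock) were incubated 48 h. Cells were TCA-fixed, stained with 0.4% SRB and read at 515 nm. GI50 was taken where [(Ti−Tz)/(C−Tz)]×100 = 50.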

[3] = Growth inhibition of human MOLT4 cells assessed as cell growth at 10^-5 M incubated for 48 hrs by sulforhodamine B assay; conditions: MOLT-4, 48 h, read-out: Activity
[4] = Growth inhibition of human HL-60(TB) cells assessed as cell growth at 10^-6 M incubated for 48 hrs by sulforhodamine B assay; conditions: HL-60, 48 h, read-out: Activity
Summary of the method: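 Cells plated at 5,000–40,000/well according to doubling time and preincubated 24 h at 37 °C, 5% CO₂, with time-zero plates TCA-fixed. Drugs were kept as DMSO concentrates at 400× the top concentration and diluted in medium with 50 µg/ml gentamicin. Five 10-fold or ½-log dilutions were run for 48 h, followed by SRB staining and A515. Percent growth = (Ti−Tz)/(C−Tz)×100, or (Ti−Tz)/Tz×100 when Ti<Tz.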

[5] = Growth inhibition of human BT549 cells assessed as cell growth at 10^-8 M incubated for 48 hrs by sulforhodamine B assay; conditions: BT-549, 48 h, read-out: Activity; summary of the method: as §1
[6] = Growth inhibition of human SNB75 cells assessed as cell growth at 10^-5 M incubated for 48 hrs by sulforhodamine B assay; conditions: SNB-75, 48 h, read-out: Activity
SK-MEL-28 = assay: Growth inhibition of human SK-MEL-28 cells assessed as cell growth at 10^-8 M incubated for 48 hrs by sulforhodamine B assay; conditions: SK-MEL-28, 48 h, read-out: Activity
HT-29 = assay: Growth inhibition of human HT-29 cells incubated for 48 hrs by sulforhodamine B assay; conditions: HT-29, 48 h; summary of the method: as §2
NCI/ADR-RES = assay: Growth inhibition of human NCI/ADR-RES cells assessed as cell growth at 10^-8 M incubated for 48 hrs by sulforhodamine B assay; conditions: read-out: Activity
[7] = Growth inhibition of human OVCAR4 cells assessed as cell growth at 10^-6 M incubated for 48 hrs by sulforhodamine B assay; conditions: OVCAR-4, 48 h, read-out: Activity
NCI-H460 = assay: Growth inhibition of human NCI-H460 cells assessed as cell growth at 10^-7 M incubated for 48 hrs by sulforhodamine B assay; conditions: NCI-H460, 48 h, read-out: Activity
786-0 = assay: Growth inhibition of human 786-0 cells assessed as cell growth at 10 uM incubated for 48 hrs by sulforhodamine B assay; conditions: 786-0, 48 h, read-out: Activity
Summary of the method: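 One-dose screen at 10 µM final. Cells are plated at 5,000–40,000 per well according to doubling time and preincubated 24 h at 37 °C, 5% CO₂. Compound (DMSO stock diluted in medium with 50 µg/ml gentamicin) is then added for 48 h. Growth percent is read by sulforhodamine B staining, absorbance at 515 nm.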

[8] = Growth inhibition of human HL-60(TB) cells assessed as cell growth at 10 uM incubated for 48 hrs by sulforhodamine B assay; conditions: HL-60, 48 h, read-out: Activity
[9] = Growth inhibition of human OVCAR3 cells assessed as cell growth at 10^-6 M incubated for 48 hrs by sulforhodamine B assay; conditions: OVCAR-3, 48 h, read-out: Activity
[10] = Growth inhibition of human SNB19 cells assessed as cell growth at 10^-8 M incubated for 48 hrs by sulforhodamine B assay; conditions: SNB-19, 48 h, read-out: Activity
[11] = Growth inhibition of human OVCAR5 cells incubated for 48 hrs by sulforhodamine B assay; conditions: OVCAR-5, 48 h; summary of the method: as §2
[12] = Growth inhibition of human RXF393 cells assessed as cell growth at 10^-7 M incubated for 48 hrs by sulforhodamine B assay; conditions: RXF 393, 48 h, read-out: Activity
[13] = Growth inhibition of human leukemia cells incubated for 48 hrs by sulforhodamine B assay; conditions: Leukemia cell; for CC50: read-out: LC50 (the source's name)
[14] = Growth inhibition of human breast cancer cells incubated for 48 hrs by sulforhodamine B assay; conditions: Cancer cell lines; for CC50: read-out: LC50 (the source's name)
[15] = Growth inhibition of human UACC62 cells assessed as cell growth at 10^-7 M incubated for 48 hrs by sulforhodamine B assay; conditions: UACC-62, 48 h, read-out: Activity
[16] = Growth inhibition of human SF539 cells assessed as cell growth at 10^-5 M incubated for 48 hrs by sulforhodamine B assay; conditions: SF-539, 48 h, read-out: Activity
SK-MEL-5 = assay: Growth inhibition of human SK-MEL-5 cells assessed as cell growth at 10^-5 M incubated for 48 hrs by sulforhodamine B assay; conditions: SK-MEL-5, 48 h, read-out: Activity
[17] = read-out: LC50 (the source's name)
[18] = read-out: pLC50 (the source's name) (converted)

In the case of `c1ccc(-c2nc(Nc3ccc(-c4nc5ccccc5[nH]4)cc3)nc(N3CCOCC3)n2)cc1`, the growth at 1 µM (A498) is reported as 55%, the growth at 0.1 µM (MDA-MB-231) is reported as 86% and the growth at 0.01 µM [1] is reported as 94%. For the same molecule, the growth at 1 µM [2] was 68%, the GI50 (SK-MEL-2; read-out: GI50) was 1970 nM and the CC50 (SK-MEL-2; [17]) was 6.55 µM. The TGI (SK-MEL-2; read-out: TGI) was 3.59 µM, the GI50 (SK-MEL-2; read-out: pGI50 (converted)) was 1950 nM and the CC50 (SK-MEL-2; [18]) was 6.61 µM. It also gave a TGI (SK-MEL-2; read-out: pTGI (converted)) of 3.63 µM, a growth at 10 µM [3] of -53% and a growth at 1 µM [4] of -7%. For the same molecule, the growth at 0.01 µM [5] was 99%, the growth at 10 µM [6] was -88% and the growth at 0.01 µM (SK-MEL-28) was 103%. The GI50 (HT-29; read-out: GI50) was 645 nM, the CC50 (HT-29; [17]) was 6.45 µM and the TGI (HT-29; read-out: TGI) was 2.19 µM. It also gave a GI50 (HT-29; read-out: pGI50 (converted)) of 646 nM, a CC50 (HT-29; [18]) of 6.46 µM and a TGI (HT-29; read-out: pTGI (converted)) of 2.19 µM. For the same molecule, the growth at 0.01 µM (NCI/ADR-RES) was 95%, the growth at 1 µM [7] was 93% and the growth at 0.1 µM (NCI-H460) was 103%. For the same molecule, the growth at 10 µM (786-0) was -88.9%, the growth at 10 µM [8] was -32.7% and the growth at 1 µM [9] was 81%. The growth at 0.01 µM [10] was 98%, the GI50 ([11]; read-out: GI50) was 2160 nM and the CC50 [11, 17] was 7.49 µM. It also gave a TGI ([11]; read-out: TGI) of 4.02 µM, a GI50 ([11]; read-out: pGI50 (converted)) of 2140 nM and a CC50 [11, 18] of 7.41 µM. For the same molecule, the TGI ([11]; read-out: pTGI (converted)) was 3.98 µM, the growth at 0.1 µM [12] was 96% and the GI50 [13] was 570 nM. For the same molecule, the TGI [13] was 2.17 µM, the CC50 [13] was 16.3 µM and the GI50 [14] was 1630 nM. For the same molecule, the TGI [14] was 4.08 µM, the CC50 [14] was 8.74 µM and the growth at 0.1 µM [15] was 97%. The growth at 10 µM [16] was -84% and the growth at 10 µM (SK-MEL-5) was -92%.

`Fc1ccc(-c2nc(Nc3ccc(-c4nc5ccccc5[nH]4)cc3)nc(N3CCOCC3)n2)cc1` showed a growth at 1 µM (A498) of 74%, a growth at 0.1 µM (MDA-MB-231) of 86% and a growth at 0.01 µM [1] of 98%. The growth at 1 µM [2] was 90%, the GI50 (SK-MEL-2; read-out: GI50) was 2330 nM and the CC50 (SK-MEL-2; [17]) was over 100 µM. It also gave a TGI (SK-MEL-2; read-out: TGI) of 5.49 µM, a GI50 (SK-MEL-2; read-out: pGI50 (converted)) of 2340 nM and a CC50 (SK-MEL-2; [18]) of over 100 µM. It also gave a TGI (SK-MEL-2; read-out: pTGI (converted)) of 5.5 µM, a growth at 10 µM [3] of -23% and a growth at 1 µM [4] of 81%. For the same molecule, the growth at 0.01 µM [5] was 94%, the growth at 10 µM [6] was 1% and the growth at 0.01 µM (SK-MEL-28) was 101%. It also gave a GI50 (HT-29; read-out: GI50) of 2230 nM, a CC50 (HT-29; [17]) of over 100 µM and a TGI (HT-29; read-out: TGI) of 5.39 µM. The GI50 (HT-29; read-out: pGI50 (converted)) was 2240 nM, the CC50 (HT-29; [18]) was over 100 µM and the TGI (HT-29; read-out: pTGI (converted)) was 5.37 µM. The growth at 0.01 µM (NCI/ADR-RES) was 98%, the growth at 1 µM [7] was 96% and the growth at 0.1 µM (NCI-H460) was 103%. The growth at 10 µM (786-0) was -60%, the growth at 10 µM [8] was -46% and the growth at 1 µM [9] was 89%. It also gave a growth at 0.01 µM [10] of 102%, a GI50 ([11]; read-out: GI50) of 2700 nM and a CC50 [11, 17] of over 100 µM. The TGI ([11]; read-out: TGI) was 8.9 µM, the GI50 ([11]; read-out: pGI50 (converted)) was 2690 nM and the CC50 [11, 18] was over 100 µM. The TGI ([11]; read-out: pTGI (converted)) was 8.91 µM, the growth at 0.1 µM [12] was 100% and the GI50 [13] was 2020 nM. For the same molecule, the TGI [13] was 6.11 µM, the CC50 [13] was over 100 µM and the GI50 [14] was 2090 nM. For the same molecule, the TGI [14] was 5.55 µM, the CC50 [14] was over 100 µM and the growth at 0.1 µM [15] was 91%. For the same molecule, the growth at 10 µM [16] was -60% and the growth at 10 µM (SK-MEL-5) was -87%.
